Data: publication PMC12966599 (Journal of Pharmaceutical Analysis, 2025)
Where a chain is given by its changes, count along the chain named. Entries after “also recorded” stand apart in the source; their conditions may differ. Values belong to the compound of their own block, whether it stands above or below them.

Assays:
[1] = test system: SHP2; settings: read-out: IC50 against SHP2; previous study; ref 22 (Liu et al.); cited from earlier work
[2] = test system: p-ERK in H1975 cells; test: ERK phosphorylation in cells; type: cell-based; settings: 10 μM
Summary of the method: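 H1975 cells, grown in RPMI-1640 with 10% FBS, were exposed to 10 μM compound and lysed in RIPA buffer with phosphatase and protease inhibitors. Proteins were separated and transferred. Blots were probed overnight at 4 °C with antibodies to p-ERK1/2, total ERK and β-actin diluted in 5% BSA, then developed by enhanced chemiluminescence.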

[3] = biological target: PTPN6 (SHP1) (Homo sapiens, UniProt P29350); test: Phosphatase selectivity, PTPN6; type: biochemical
[4] = biological target: T1, PTPN12 (PTP-PEST) (Homo sapiens, UniProt Q05209); test: Phosphatase selectivity, PTPN12; type: biochemical
T1 sequence (Q05209 1-305): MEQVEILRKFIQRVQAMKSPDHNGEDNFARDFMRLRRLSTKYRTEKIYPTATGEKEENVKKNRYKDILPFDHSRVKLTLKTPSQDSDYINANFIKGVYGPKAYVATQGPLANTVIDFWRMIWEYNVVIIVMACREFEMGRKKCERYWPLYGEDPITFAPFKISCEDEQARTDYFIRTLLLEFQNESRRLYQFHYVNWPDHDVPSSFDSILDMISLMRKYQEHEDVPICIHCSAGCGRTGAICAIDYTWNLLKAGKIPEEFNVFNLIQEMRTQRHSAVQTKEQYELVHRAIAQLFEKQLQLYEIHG

[5] = test system: NCI-H1975 cells; test: Colony formation assay; type: cell-based; settings: measured 10 days after compound treatment
Summary of the method: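 About 10^3 H1975 cells per well in RPMI-1640 with 10% FBS were allowed to adhere overnight and treated the next day. Medium and compound were renewed every 3–4 days. When untreated wells reached confluence, colonies were fixed with formaldehyde, stained with 0.2% crystal violet and scanned.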

[6] = test system: H1975 xenograft; test: NCI-H1975 xenograft model; type: in vivo, BALB/c nude mice
Summary of the method: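 Female BALB/c nude mice, five weeks old, received a subcutaneous H1975 suspension (5 × 10^6/mL) in the right flank. At a mean tumor volume of 50–100 mm3 they were randomised into three groups. Compound in 0.5% CMC-Na was given intragastrically at 20 mg/kg/day; controls received vehicle. Body weight and tumor volume were recorded every two days. Tumor sections were stained for Ki-67, and tumor lysates were immunoblotted for p-ERK. Data are mean ± SD with two-sided t-test.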

[7] = biological target: T2, SHP2-PTP^Q510A (Homo sapiens, UniProt Q06124, Q510A); test: BLI assay, SHP2-PTP^Q510A; type: binding
T2 sequence (Q06124 237-529 Q510A): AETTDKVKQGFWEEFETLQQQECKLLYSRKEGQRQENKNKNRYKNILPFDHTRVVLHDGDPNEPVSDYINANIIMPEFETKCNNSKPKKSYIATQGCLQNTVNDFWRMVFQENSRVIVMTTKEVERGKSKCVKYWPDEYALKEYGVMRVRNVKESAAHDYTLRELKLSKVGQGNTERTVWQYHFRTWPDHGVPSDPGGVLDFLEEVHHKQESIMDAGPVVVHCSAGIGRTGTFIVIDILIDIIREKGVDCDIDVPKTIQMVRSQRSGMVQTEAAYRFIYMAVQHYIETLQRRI

[8] = biological target: T3, SHP2^E76K (Homo sapiens, UniProt Q06124, E76K); test: Inhibition of oncogenic mutant SHP2^E76K; type: biochemical
T3 sequence (Q06124 1-525 E76K): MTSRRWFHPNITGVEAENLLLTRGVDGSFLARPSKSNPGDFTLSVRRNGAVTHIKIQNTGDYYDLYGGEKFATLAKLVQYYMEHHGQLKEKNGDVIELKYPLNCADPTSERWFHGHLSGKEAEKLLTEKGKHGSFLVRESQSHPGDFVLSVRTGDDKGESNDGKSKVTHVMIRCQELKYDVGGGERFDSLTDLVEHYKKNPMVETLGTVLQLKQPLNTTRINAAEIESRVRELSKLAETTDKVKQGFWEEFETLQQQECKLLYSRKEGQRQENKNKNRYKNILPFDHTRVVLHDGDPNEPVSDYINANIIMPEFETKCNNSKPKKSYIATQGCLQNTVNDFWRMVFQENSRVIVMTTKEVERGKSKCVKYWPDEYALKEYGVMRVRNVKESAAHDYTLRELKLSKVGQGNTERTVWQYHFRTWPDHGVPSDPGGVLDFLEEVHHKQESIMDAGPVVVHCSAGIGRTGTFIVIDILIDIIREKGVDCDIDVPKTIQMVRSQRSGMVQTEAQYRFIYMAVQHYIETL

[9] = biological target: T4, SHP2^D61V (Homo sapiens, UniProt Q06124, D61V); test: Inhibition of oncogenic mutant SHP2^D61V; type: biochemical
T4 sequence (Q06124 1-525 D61V): T3 sequence (Q06124 1-525 E76K) with D61V, K76E

[10] = biological target: PTPRA (RPTPα) (Homo sapiens, UniProt P18433); test: Phosphatase selectivity, PTPRA; type: biochemical
[11] = biological target: T5, PTPN1 (PTP1B) (Homo sapiens, UniProt P18031); test: Phosphatase selectivity, PTPN1; type: biochemical
T5 sequence (P18031 1-321): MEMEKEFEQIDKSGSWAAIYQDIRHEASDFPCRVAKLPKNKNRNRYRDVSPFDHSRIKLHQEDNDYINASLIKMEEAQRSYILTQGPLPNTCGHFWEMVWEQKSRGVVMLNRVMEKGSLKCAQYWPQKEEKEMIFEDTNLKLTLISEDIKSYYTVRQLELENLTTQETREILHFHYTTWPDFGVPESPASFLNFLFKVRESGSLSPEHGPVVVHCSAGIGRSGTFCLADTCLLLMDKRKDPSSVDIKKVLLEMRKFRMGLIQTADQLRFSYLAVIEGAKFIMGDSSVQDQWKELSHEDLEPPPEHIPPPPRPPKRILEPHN

[12] = biological target: T6, SHP2-PTP (Homo sapiens, UniProt Q06124); test: SHP2-PTP inhibition assay; type: biochemical; settings: for IC50: IC50 (SHP2-PTP), DiFMUP substrate
T6 sequence (Q06124 237-529): T2 sequence (Q06124 237-529 Q510A) with A274Q

[13] = biological target: T7, SHP2-FL (Homo sapiens, UniProt Q06124); test: SHP2-FL inhibition assay; type: biochemical
T7 sequence (Q06124 1-525): T3 sequence (Q06124 1-525 E76K) with K76E

[14] = test system: SHP2 knockdown H1975 cells; test: Cell proliferation in SHP2 knockdown cells; type: cell-based; settings: SHP2 siRNA treated H1975 cells versus H1975
[15] = test system: NCI-H1975 cells; test: Cell proliferation assay; type: cell-based; settings: CCK-8, day 3
Summary of the method: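 About 1.5 × 10^3 H1975 cells per well, in RPMI-1640 with 10% FBS, were treated with compound at 0–50 μM. On day 3 CCK-8 reagent was added and optical density read. Untreated wells served for background correction.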

[16] = biological target: T8, SHP2-PTP^R465A (Homo sapiens, UniProt Q06124, R465A); test: BLI assay, SHP2-PTP^R465A; type: binding
T8 sequence (Q06124 237-529 R465A): T2 sequence (Q06124 237-529 Q510A) with R229A, A274Q

[17] = biological target: T9, LMWPTP (ACP1) (Homo sapiens, UniProt P24666); test: Phosphatase selectivity, LMWPTP; type: biochemical
T9 sequence (P24666 1-158): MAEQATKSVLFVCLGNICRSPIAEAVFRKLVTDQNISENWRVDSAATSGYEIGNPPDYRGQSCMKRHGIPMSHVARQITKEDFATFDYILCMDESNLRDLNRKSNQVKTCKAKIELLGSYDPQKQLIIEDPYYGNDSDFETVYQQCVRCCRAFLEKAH

[18] = biological target: T10, SHP2^T253M (Homo sapiens, UniProt Q06124, T253M); test: Inhibition of tunnel-site mutant SHP2^T253M; type: biochemical
T10 sequence (Q06124 1-525 T253M): T3 sequence (Q06124 1-525 E76K) with K76E, T253M

[19] = 20 mg/kg/day oral, versus vehicle

Sequence of PTPN6 (SHP1) (P29350 1-597 isoform P29350-3): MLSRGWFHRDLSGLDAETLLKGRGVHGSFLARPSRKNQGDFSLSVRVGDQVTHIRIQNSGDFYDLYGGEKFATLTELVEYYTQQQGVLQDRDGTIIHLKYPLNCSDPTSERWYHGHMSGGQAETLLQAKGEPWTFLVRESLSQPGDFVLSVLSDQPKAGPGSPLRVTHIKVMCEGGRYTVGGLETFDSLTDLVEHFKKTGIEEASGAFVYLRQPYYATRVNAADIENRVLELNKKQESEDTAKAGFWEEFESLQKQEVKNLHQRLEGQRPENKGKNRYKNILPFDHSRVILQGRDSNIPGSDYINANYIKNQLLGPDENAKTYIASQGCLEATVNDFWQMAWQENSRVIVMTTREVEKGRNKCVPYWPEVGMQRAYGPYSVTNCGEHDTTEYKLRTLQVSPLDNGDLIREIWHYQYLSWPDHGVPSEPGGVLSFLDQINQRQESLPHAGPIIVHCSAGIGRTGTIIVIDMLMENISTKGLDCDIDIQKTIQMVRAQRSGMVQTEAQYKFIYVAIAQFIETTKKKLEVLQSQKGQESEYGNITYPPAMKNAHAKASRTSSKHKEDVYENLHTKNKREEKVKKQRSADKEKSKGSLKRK
Sequence of PTPRA (RPTPα) (P18433 183-802): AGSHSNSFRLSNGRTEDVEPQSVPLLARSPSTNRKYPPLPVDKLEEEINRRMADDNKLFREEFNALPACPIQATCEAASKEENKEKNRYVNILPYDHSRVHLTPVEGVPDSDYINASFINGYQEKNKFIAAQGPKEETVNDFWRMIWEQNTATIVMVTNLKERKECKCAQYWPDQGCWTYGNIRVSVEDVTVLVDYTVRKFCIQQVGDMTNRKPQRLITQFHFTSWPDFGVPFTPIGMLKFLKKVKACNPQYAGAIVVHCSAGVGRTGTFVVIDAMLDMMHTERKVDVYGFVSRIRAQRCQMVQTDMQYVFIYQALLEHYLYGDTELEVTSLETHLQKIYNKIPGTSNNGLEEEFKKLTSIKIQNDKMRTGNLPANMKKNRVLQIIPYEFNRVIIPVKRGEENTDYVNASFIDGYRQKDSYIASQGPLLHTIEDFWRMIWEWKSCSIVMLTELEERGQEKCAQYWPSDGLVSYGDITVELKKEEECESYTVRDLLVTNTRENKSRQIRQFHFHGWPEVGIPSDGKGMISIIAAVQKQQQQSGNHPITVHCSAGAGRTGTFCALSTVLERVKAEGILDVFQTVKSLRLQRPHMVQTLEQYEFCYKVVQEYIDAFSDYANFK

Compound: C[C@H]1COC2=C1C(=O)C(=O)c1c2ccc2c1CCCC2(C)C [Cryptotanshinone]
IC50 [1]: 22.5 µM

IC50 [3]: 2.5 ± 0.3 µM | IC50 [4]: 32.1 ± 3.8 µM | IC50 [8]: 1.61 ± 0.26 µM | IC50 [9]: 1.34 ± 0.36 µM | IC50 [10]: 50.4 ± 5.3 µM | IC50 [11]: 9.3 ± 0.94 µM | fold higher inhibitory potency against SHP2 than cryptotanshinone ([12]; DiFMUP screening, versus cryptotanshinone): 4.7 fold | IC50 [12]: 1.06 ± 0.21 µM | fold lower SHP2-PTP IC50 than tanshinone IIA ([12]; versus tanshinone IIA): 13 fold | SHP2-FL inhibitory activity (in words) [13]: comparable inhibitory activity | IC50 [17]: > 100 µM
Compound: Cc1cccc2c3c(ccc12)C1=C(C(=O)C3=O)[C@@H](C)CO1 [DHT, dihydrotanshinone I]
ERK phosphorylation (Western blot) [2]: significant decrease | colony formation of NCI-H1975 cells [5]: significant suppression | body weight change ([6]; 20 mg/kg/day oral, full treatment course): No body weight loss | Ki-67 staining in tumor tissue [6, 19]: reduced Ki-67 staining positive areas | MAPK phosphorylation in tumor tissue [6, 19]: marked decrease | tumor growth in NCI-H1975 xenograft ([6]; oral gavage 20 mg/kg daily, 20-day treatment, versus vehicle, 20 mg/kg): significant tumor growth suppression; also recorded: modest anti-tumor effect | direct interaction with SHP2-PTP^Q510A (BLI) [7]: significantly abolished the direct interaction | sensitivity of SHP2-depleted H1975 cells (anti-proliferation) [14]: significantly lower sensitivity | proliferation of NCI-H1975 cells [15]: significant suppression | direct interaction with SHP2-PTP^R465A (BLI) [16]: significantly abolished the direct interaction

effect of SHP2^T253M mutation on efficacy (in words) [18]: eliminated the efficacy
Compound: C[C@@H]1OCC2(CCN(c3cnc(Sc4ccnc(N)c4Cl)c(N)n3)CC2)[C@@H]1N [TNO155]

IC50 [12]: 3.3 ± 1.2 µM
Compound: Cc1coc2c1C(=O)C(=O)c1c-2ccc2c(C)cccc12 [Tanshinone I]
